From ChEMBL document CHEMBL4732114, “Design and structural optimization of novel 2H-benzo[h]chromene derivatives that target AcrB and reverse bacterial multidrug resistance” (Eur J Med Chem, 2021)
The source made the active and inactive calls. No cut-off for these calls is given here.

How the values were obtained:
[1] = target: T1, Multidrug efflux pump subunit AcrB (Escherichia coli (strain K12)) (UniProt P31224); test: Inhibition of AcrB in Escherichia coli BW25113 assessed as reduction in glucose-induced nile red efflux at 100 to 200 uM preincubated for 15 mins followed by nile red addition and incubated for 3 hrs in shaker in presence of CCCP by fluorimetric analysis; settings: dose 100-200 µM, time 3.25 hrs
T1 sequence (whole entry): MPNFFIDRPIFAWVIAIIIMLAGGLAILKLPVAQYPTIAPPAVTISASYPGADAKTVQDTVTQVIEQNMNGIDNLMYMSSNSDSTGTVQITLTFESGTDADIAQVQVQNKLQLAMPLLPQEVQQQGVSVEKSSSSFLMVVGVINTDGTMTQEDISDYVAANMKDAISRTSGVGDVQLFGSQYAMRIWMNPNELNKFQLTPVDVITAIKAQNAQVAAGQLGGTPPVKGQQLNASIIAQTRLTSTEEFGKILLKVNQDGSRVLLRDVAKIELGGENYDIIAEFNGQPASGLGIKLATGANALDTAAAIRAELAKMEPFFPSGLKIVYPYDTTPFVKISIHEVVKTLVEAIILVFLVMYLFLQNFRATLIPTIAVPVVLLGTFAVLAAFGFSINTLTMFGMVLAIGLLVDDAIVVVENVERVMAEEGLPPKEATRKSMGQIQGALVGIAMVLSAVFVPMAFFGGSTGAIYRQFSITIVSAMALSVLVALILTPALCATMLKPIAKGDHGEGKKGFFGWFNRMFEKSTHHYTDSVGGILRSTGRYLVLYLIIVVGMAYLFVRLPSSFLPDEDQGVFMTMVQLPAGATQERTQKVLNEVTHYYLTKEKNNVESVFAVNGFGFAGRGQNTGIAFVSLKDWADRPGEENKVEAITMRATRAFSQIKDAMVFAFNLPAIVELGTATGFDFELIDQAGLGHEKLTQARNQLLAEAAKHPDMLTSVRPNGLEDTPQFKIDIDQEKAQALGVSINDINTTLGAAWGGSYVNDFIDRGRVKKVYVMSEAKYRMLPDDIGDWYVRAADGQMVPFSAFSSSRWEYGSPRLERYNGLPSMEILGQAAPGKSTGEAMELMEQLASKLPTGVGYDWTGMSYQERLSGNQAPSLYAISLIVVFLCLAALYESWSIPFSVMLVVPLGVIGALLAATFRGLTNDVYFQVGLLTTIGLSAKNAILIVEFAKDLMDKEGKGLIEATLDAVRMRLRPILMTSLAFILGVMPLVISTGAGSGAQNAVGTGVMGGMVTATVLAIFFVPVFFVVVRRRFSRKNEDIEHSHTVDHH
Procedure, shortened: (§1)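 Wild-type and AcrB-deleted cells were preloaded with Nile Red, with or without compound. Fluorescence was recorded, and efflux was triggered at 100 s with 0.2% glucose. Traces were compared with the deletion-strain level. Triplicate experiments used different cell batches.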

[2] = target: T1, Multidrug efflux pump subunit AcrB (Escherichia coli (strain K12)); test: Inhibition of AcrB in Escherichia coli BW25113 assessed as reduction in glucose-induced nile red efflux at 50 uM preincubated for 15 mins followed by nile red addition and incubated for 3 hrs in shaker in presence of CCCP by fluorimetric analysis; settings: time 3.25 hrs; procedure, shortened: as §1
Cell membrane [3] = test: Induction of outer membrane permeabilization in wild type Escherichia coli BW25113 assessed as increase in nitrocefin hydrolysis at 32 ug/ml in presence of CCCP by spectroscopic analysis; settings: dose 32 µg/ml
Procedure, shortened: (§2)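 Intact E. coli were treated with 10 μM CCCP to block nitrocefin efflux, then given compound, nothing, or polymyxin B as permeabilizer control. Nitrocefin was added, and hydrolysis by periplasmic β-lactamase was followed as the rise in absorbance at 490 nm. Duplicate experiments were run on different days.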

Cell membrane [4] = test: Induction of inner membrane permeabilization in wild type Escherichia coli BW25113 assessed as perturbation of proton motive force at 8 ug/ml measured after 10 mins in presence of CCCP and glucose by Di0C2(3) probe based fluorescence assay; settings: escherichia coli bw25113, 10 min, dose 8 µg/ml
Procedure, shortened: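 Cell suspensions were left untreated or exposed to 8-128 µg/mL compound for 10 min. DiOC₂(3) was then added and fluorescence followed to a plateau. Cells were re-energized with 0.5% glucose, and the rise in fluorescence was read as membrane-potential build-up. CCCP was added last to dissipate the potential.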

Cell membrane [5] = test: Induction of outer membrane permeabilization in wild type Escherichia coli BW25113 assessed as increase in nitrocefin hydrolysis at 64 ug/ml in presence of CCCP by spectroscopic analysis; settings: dose 64 µg/ml; procedure, shortened: as §2
[6] = target: T1, Multidrug efflux pump subunit AcrB (Escherichia coli (strain K12)); test: Inhibition of AcrB in multidrug-resistant Escherichia coli BW25113 assessed as potentiation of levofloxacin-induced antibacterial activity by measuring fold change in levofloxacin MIC at 8 ug/ml by checkerboard titration method relative to levofloxacin MIC; settings: dose 8.0 µg/ml
[7] = Cytotoxicity against human HepG2 cells assessed as growth inhibition at 100 uM relative to control; assay type: cell-based; settings: read-out: GI
Procedure, shortened: (§3)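 HepG2 cells treated at 10 μM and at 100 μM. Cell viability or inhibition rate recorded per concentration, with paclitaxel as positive control.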

[8] = target: T1, Multidrug efflux pump subunit AcrB (Escherichia coli (strain K12)); test: Inhibition of AcrB in multidrug-resistant Escherichia coli BW25113 assessed as potentiation of chloramphenicol-induced antibacterial activity by measuring fold change in chloramphenicol MIC at 128 ug/ml by checkerboard titration method relative to chloramphenicol MIC; settings: dose 128.0 µg/ml
[9] = Cytotoxicity against human HepG2 cells assessed as growth inhibition at 10 uM relative to control; assay type: cell-based; settings: read-out: GI; procedure, shortened: as §3
[10] = target: T1, Multidrug efflux pump subunit AcrB (Escherichia coli (strain K12)); test: Inhibition of AcrB in multidrug-resistant Escherichia coli BW25113 assessed as potentiation of erythromycin-induced antibacterial activity by measuring fold change in erythromycin MIC at 128 ug/ml by checkerboard titration method relative to erythromycin MIC; settings: dose 128.0 µg/ml
[11] = target: T1, Multidrug efflux pump subunit AcrB (Escherichia coli (strain K12)); test: Inhibition of AcrB in multidrug-resistant Escherichia coli BW25113 assessed as potentiation of tetraphenylphosphonium-induced antibacterial activity by measuring fold change in tetraphenylphosphonium MIC at 128 ug/ml by checkerboard titration method relative to tetraphenylphosphonium MIC; settings: dose 128.0 µg/ml
[12] = target: T1, Multidrug efflux pump subunit AcrB (Escherichia coli (strain K12)); test: Inhibition of AcrB in multidrug-resistant Escherichia coli BW25113 assessed as potentiation of tetraphenylphosphonium-induced antibacterial activity by measuring fold change in tetraphenylphosphonium MIC at 8 ug/ml by checkerboard titration method relative to tetraphenylphosphonium MIC; settings: dose 8.0 µg/ml
Cell membrane [13] = test: Induction of outer membrane permeabilization in wild type Escherichia coli BW25113 assessed as increase in nitrocefin hydrolysis at 256 ug/ml in presence of CCCP by spectroscopic analysis; settings: dose 256 µg/ml; procedure, shortened: as §2
[14] = target: T1, Multidrug efflux pump subunit AcrB (Escherichia coli (strain K12)); test: Inhibition of AcrB in multidrug-resistant Escherichia coli BW25113 assessed as potentiation of chloramphenicol-induced antibacterial activity by measuring fold change in chloramphenicol MIC at 64 ug/ml by checkerboard titration method relative to chloramphenicol MIC; settings: dose 64.0 µg/ml
[15] = target: T1, Multidrug efflux pump subunit AcrB (Escherichia coli (strain K12)); test: Inhibition of AcrB in multidrug-resistant Escherichia coli BW25113 assessed as potentiation of tetraphenylphosphonium-induced antibacterial activity by measuring fold change in tetraphenylphosphonium MIC at 64 ug/ml by checkerboard titration method relative to tetraphenylphosphonium MIC; settings: dose 64.0 µg/ml

## COc1cccc(COc2cccc3c4c(c(-c5nnco5)cc23)CCC(C)(C)O4)c1
[1]
  inhibition: Active

## C=CC(=O)Nc1ccc(COc2cccc3c4c(c(Cn5cnnn5)cc23)CCC(C)(C)O4)cc1
[2]
  inhibition: Active
Cell membrane [3]
  Activity: Not Active

## CC1(C)CCc2c(-c3nnco3)cc3c(OCc4ccc(C#N)cc4)cccc3c2O1
[2]
  inhibition: Active

## COc1cccc(COc2cccc3c4c(c(C(=O)N5CCOCC5)cc23)CCC(C)(C)O4)c1
[2]
  inhibition: Active

## CC(C)NCCOc1ccc2c(c1)OC(C)(C)CC2=O
Cell membrane [4]
  Activity: Not Active

## CC1(C)CCc2c(Cn3cnnn3)cc3c(OCc4ccccc4)cccc3c2O1
Cell membrane [5]
  Activity: Not Active

## CC1CN(C(=O)c2cc3c(OCc4c(Cl)cccc4Cl)cccc3c3c2CCC(C)(C)O3)CC(C)O1 (stereo unspecified)
Cell membrane [4]
  Activity: Not Active
[6]
  fold change (FC): 2

## Cc1ccc(COc2cccc3c4c(c(-c5nnco5)cc23)CCC(C)(C)O4)cc1
[7]
  inhibition at 100 µM: 87%
[8]
  fold change (FC): < 16
[9]
  inhibition at 10 µM: 6%
[10]
  fold change (FC): < 16
[11]
  fold change (FC): < 16
[12]
  fold change (FC): 2
[6]
  fold change (FC): 2

## Cc1ccccc1COc1cccc2c3c(c(-c4nnco4)cc12)CCC(C)(C)O3
Cell membrane [13]
  Activity: Not Active

## CC1(C)CCc2c(C(=O)N3CCOCC3)cc3c(OCc4ccccc4)cccc3c2O1
[7]
  inhibition at 100 µM: 66%
[9]
  inhibition at 10 µM: 2%
Cell membrane [4]
  Activity: Not Active

## CC1(C)CC(=O)c2ccc(OCCNC3CCCC3)cc2O1
[1]
  inhibition: Active

## CC1(C)CC(=O)c2ccc(OCC(=O)Nc3ccc(C#N)c(C(F)(F)F)c3)cc2O1
[1]
  inhibition: Active
Cell membrane [5]
  Activity: Not Active
[14]
  fold change (FC): 2
[15]
  fold change (FC): 4

## CNC(=O)c1ccc(COc2cccc3c4c(c(Cn5cnnn5)cc23)CCC(C)(C)O4)cc1
[1]
  inhibition: Active
Cell membrane [5]
  Activity: Not Active

## CC1(C)CCc2c(-c3nnco3)cc3c(OCc4ccc([N+](=O)[O-])cc4)cccc3c2O1
Cell membrane [13]
  Activity: Not Active

## C=CC(=O)Nc1ccc(COc2cccc3c4c(c(C(=O)N5CCOCC5)cc23)CCC(C)(C)O4)cc1
Cell membrane [4]
  Activity: Not Active

## CC1(C)CCc2c(C(=O)N3CCOCC3)cc3c(OCc4ccc(C(F)(F)F)cc4)cccc3c2O1
Cell membrane [4]
  Activity: Not Active
[2]
  inhibition: Active
